Published values collected from several papers.
Compare with care: the assays were run in different laboratories.

| SMILES | species | matrix | route | dose | time | setting | concentration |
| --- | --- | --- | --- | --- | --- | --- | --- |
| CC(C)Oc1cccc(-c2cnc(N3CCC(C(N)=O)CC3)s2)c1 | male Swiss mouse | plasma | oral | 30 mg/kg | 30 min | single dose | 416 ng/mL |
| O=S(=O)(c1cccc(C(F)(F)F)c1)N1c2cc(OCc3c(Cl)cncc3Cl)ccc2CC1C(F)(F)F (stereo not shown) | mouse | plasma | intraperitoneal | 10 mg/kg | 2 h |  | 600 nM |
| Cc1c2ccnc(C(=O)N[C@H](C)CN(C)C)c2cc2c3cc(O)ccc3n(C)c12 | male C57BL/6 mouse | brain | intraperitoneal | 10 mg/kg | 2 h | single dose | 80 nM |
| O=S(=O)(c1cccc(C(F)(F)F)c1)N1CCc2ccc(OCc3c(F)cncc3Cl)cc21 | mouse | plasma | intraperitoneal | 10 mg/kg | 2 h |  | 410 nM |
| c1ccc(-c2nc(N3CCC(c4ccccn4)C3)c3ccccc3n2)nc1 (stereo not shown) | female BALB/c mouse | plasma | oral | 50 mg/kg | 15 min |  | 2130 ng/mL |
| C[C@]12C[C@@]34C=CC(=O)[C@@](C)(CCC(=O)Nc5c(O)ccc(C(=O)O)c5O)[C@@H]3[C@H](C[C@@H]1C4)O2 | male C57BL/6 mouse | plasma | intravenous | 3 mg/kg | 5 min | single dose | 20000 nM |
| [2H]c1c([2H])c([2H])c(-c2ccc([C@H](Cn3ccnc3)NC(=O)c3ccc(-c4nnc(-c5ccccc5)o4)cc3)c(Cl)c2)c([2H])c1[2H] | BALB/c mouse | liver | oral | 25 mg/kg | 4 h | single dose | 17000 nM |
| COc1cc(F)c([C@@H]2CNC(=O)[C@H]2NC(=O)Nc2ccccc2)c(F)c1 | C57BL/6 mouse | plasma | oral | 3 mg/kg | 2 h |  | 84 nM |
| CC(C)Cc1nn(C)c(=O)c2c(SCCCO)n(Cc3cccc4ccccc34)cc12 | mouse | brain | intraperitoneal | 20 mg/kg | 7 days |  | 0 nM |
| O=S(=O)(c1cccc(C(F)(F)F)n1)N1CCc2ccc(OCc3c(F)cccc3Cl)cc21 | mouse | plasma | intraperitoneal | 10 mg/kg | 4 h |  | 120 nM |
| CC(C)CN(C[C@@H](O)[C@H](Cc1ccccc1)NC(=O)O[C@H]1CO[C@H]2OCC[C@H]21)S(=O)(=O)c1ccc(N)cc1 | BALB/c mouse | plasma | intravenous | 2.5 mg/kg | 12 h |  | 0.33 ng/mL |
| O=c1nc(N2CCN(CC3CCCCC3)CC2)sc2c([N+](=O)[O-])cc(C(F)(F)F)cc12 | CD-1 mouse | lung | oral | 100 mg/kg | 4 h |  | 620 ng/mL |
| CC(C)(Nc1nc(-c2ccccn2)nc2ccccc12)c1ccccn1 | female BALB/c mouse | plasma | intravenous | 1 mg/kg | 1 h |  | 487 ng/mL |
| O=C(O)C1CCN(c2ncc(-c3ccc4c(c3)OCCCO4)s2)CC1 | male Swiss mouse | plasma | oral | 30 mg/kg | 15 min | single dose | 15000 ng/mL |
| O=S(=O)(c1ccc(-c2ccc3nccc(Nc4ccncn4)c3c2)cc1)N1CCOCC1 | female BALB/c mouse | plasma | intraperitoneal | 10 mg/kg | 15 min |  | 4460 ng/mL |
| CSc1cc(Oc2ccnc3[nH]c(=O)cnc23)ccc1NC(=O)Nc1cc(C(C)(C)C)nn1-c1ccccc1 | BALB/c mouse | plasma | oral | 10 mg/kg/day | 14 h |  | ~1000 nM |
